Hits are enriched below; roughly 4.8% of the tested compounds scored in any of these assays.
UCH37 inh: inhibitors of human UCH37 deubiquitinase, primary screen, biochemical, Ub-AMC cleavage, fluorescence. AID 588478, 2011. inhibition, % (concentration not given with the values). purified proteasome/UCH37. hit rate 0.33% among 330,000. Ubiquitin carboxyl-terminal hydrolase isozyme L5 (Homo sapiens), Q9Y5K5;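 active means mean inhibition over replicate wells above about 20%, limit read from the data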;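 further: 0% = compound-free wells with enzyme and 100% = wells lacking proteasome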
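Test system – human UCH37 enzyme supplied as purified proteasome complex · Incubation – 30 min preincubation with enzyme, 25 min cleavage at room temperature · Detection – AMC fluorescence from Ub-AMC cleavage, excitation 355 nm, emission 460 nm · Benchmarks – no-proteasome wells (full inhibition) and compound-free wells (no inhibition)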
PAFAH1B3 inh: PAFAH1B3 enzyme inhibitors, primary screen, biochemical, fluorescence polarization, human; hit rate 0.28% among 340,000; AID 492972, 2010; inhibition, % at 3.39 µM; recombinant PAFAH1B3, FP-rhodamine probe;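 active means inhibition above the screen-wide average of all tested compounds plus 3 SD, cut at about 25% in these data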;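 further: 0% = enzyme with DMSO only and 100% = wells lacking PAFAH1B3 protein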
Target sequence (Q15102 whole entry, looked up): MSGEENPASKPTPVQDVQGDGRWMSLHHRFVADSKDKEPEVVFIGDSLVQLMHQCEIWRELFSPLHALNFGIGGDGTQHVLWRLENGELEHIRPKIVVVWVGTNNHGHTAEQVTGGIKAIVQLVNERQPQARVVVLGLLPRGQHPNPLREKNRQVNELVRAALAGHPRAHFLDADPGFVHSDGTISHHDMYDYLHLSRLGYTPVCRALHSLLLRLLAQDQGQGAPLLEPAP
PAFAH2 FP inh: PAFAH2 enzyme inhibitors, primary screen, biochemical, fluorescence polarization, human; Platelet-activating factor acetylhydrolase 2, cytoplasmic (Homo sapiens), Q99487; inhibition, % at 3.39 µM; hit rate 0.99% among 340,000; recombinant PAFAH2, FP-rhodamine activity probe;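 active means inhibition above the mean over all tested compounds plus 3 SD, cut at about 30% in these data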;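 further: inhibitors block probe labeling of enzyme so polarization drops; 0% = enzyme with DMSO and 100% = wells lacking PAFAH2 protein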
PAFAH1B2 FP inh: PAFAH1B2 enzyme inhibitors, primary screen, biochemical, fluorescence polarization, human; hit rate 1.2% among 340,000; AID 492953, 2010; inhibition, % at 3.39 µM; recombinant PAFAH1B2, FP-rhodamine activity probe; Platelet-activating factor acetylhydrolase IB subunit alpha2 (Homo sapiens), P68402;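 active means inhibition above the mean of all tested compounds plus 3 SD, cut at about 24% in these data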;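 further: 0% = enzyme with DMSO and 100% = wells lacking PAFAH1B2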
Target sequence (P68402 whole entry, looked up): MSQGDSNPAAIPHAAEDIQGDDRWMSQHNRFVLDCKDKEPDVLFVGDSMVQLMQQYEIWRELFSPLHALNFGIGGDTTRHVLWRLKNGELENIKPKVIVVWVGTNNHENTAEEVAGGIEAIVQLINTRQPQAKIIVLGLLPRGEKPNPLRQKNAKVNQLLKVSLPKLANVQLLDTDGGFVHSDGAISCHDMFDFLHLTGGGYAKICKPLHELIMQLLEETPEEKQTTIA
NR3A LBD binder: binders of NR3A ligand-binding domain, primary screen, biophysical, differential scanning fluorimetry, uHTS. Glutamate receptor ionotropic, NMDA 3A (GRIN3A) ligand-binding domain. NR3A LBD differential scanning fluorimetry, Tm shift; 0% = protein alone, 100% = glycine-bound protein. Tm shift relative to glycine control, % at 25 µM. hit rate 2.5% among 340,000;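 active means melting temperature shift of at least 10% of the positive control shift, at one fixed dose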
pPAFAH FP inh: pPAFAH enzyme inhibitors, primary screen, biochemical, fluorescence polarization, human. recombinant pPAFAH, FP-rhodamine probe fluorescence polarization. inhibition, % at 3.39 µM. hit rate 1.5% among 330,000;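 active means inhibition above the mean inhibition across the screen plus 3 SD, cut at about 25% in these data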;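 further: inhibitors block binding of the rhodamine activity-based probe so polarization drops; 0% = enzyme with DMSO and 100% = wells lacking pPAFAH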
An asterisk follows results filed as active; i = inactive; x = no result given.

SMILES	UCH37 inh	PAFAH1B3 inh	PAFAH2 FP inh	PAFAH1B2 FP inh	NR3A LBD binder	pPAFAH FP inh
O=C(/C=C/c1ccc(O)c(O)c1)OC1C(O)CC(OC(=O)/C=C/c2ccc(O)c(O)c2)(C(=O)O)CC1O (stereo not given)	12	1	2	8	1	0
C[C@]12CCC3C(CCC4=CC(=NOCC(=O)NC(CCC(N)=O)C(=O)O)CC[C@@]43C)C1CCC2O (stereo not given in full)	2	x	x	x	x	x
CN1C(=O)/C(=C\c2ccc(N3CCCCC3)o2)C(=O)NC1=S	22*	-23	-31	-13	-1	0
COC(=O)C(O)(c1ccc(NC(=S)NC(=O)c2ccccc2)cc1)C(F)(F)F (stereo not given)	2	4	-2	-3	-10	34*
CCOc1cc2c(cc1OCC)-n1cccc1C(c1cccc(F)c1F)NC2 (stereo not given)	5	10	5	8	10*	3
CCCNC(=O)c1c(N)n(Cc2ccco2)c2nc3ccccc3nc12	-405	x	x	x	-10	20
Oc1ccc(C=NNP(=S)(c2ccccc2)c2ccccc2)c(O)c1O	0	x	x	x	x	x
CNC(=S)N(Cc1cc2cc(OC)c(OC)cc2[nH]c1=O)C1CCCC1	-91	7	14	6	1	7
COC(=O)C1=C(c2ccc(C(C)=O)cc2)C[C@@H]2CC[C@H]1N2C(=O)NCC1CC1	1	1	-16	5	-1	1
CCOc1cc2c(cc1OCC)-n1cccc1C(c1ccccc1O)NC2 (stereo not given)	4	4	6	0	1	-5
CN(C)c1ccc(C(=O)NN=CC23CC[C@@H](O)CC2(O)CC[C@@H]2[C@@H]3CCC3(C)C(C4=CC(=O)OC4)CCC23O)cc1 (stereo not given in full)	5	x	x	x	x	x
OCCN(CC#CC(O)(c1ccccc1)C1CCCC1)CCO (stereo not given)	32*	10	2	5	0	4
CC(C)CN(CC(C)C)c1ccc(C=C2C(=O)NC(=S)NC2=O)cc1[N+](=O)[O-]	17	0	38*	34*	-4	11
CC(=O)[C@H]1CC[C@H]2[C@@H]3CC[C@H]4C[C@H](O)CC[C@]4(C)[C@H]3C(=O)C[C@]12C	4	0	-7	0	0	1
O=C1NC(=O)C(=Cc2ccc(Sc3ccccc3)o2)C(=O)N1	1	-1	33*	29*	-1	12
CC12CC[C@H]3[C@@H](CCC4(O)C[C@H](O)CCC34C=NNC(=O)c3ccccc3F)C1(O)CCC2C1=CC(=O)OC1 (stereo not given in full)	1	x	x	x	x	x
CN1C(=O)C(=Cc2ccc(Sc3ccccc3)o2)C(=O)N(C)C1=O	3	3	14	5	3	-1
Cc1cccc(N2C(=O)NC(=O)/C(=C/c3ccc([N+](=O)[O-])o3)C2=O)c1	21*	x	x	x	-4	26*
NP(=O)(OCCCc1ccccc1)Oc1ccccc1 (stereo not given)	-1	6	24	62*	-2	2
COC(=O)C1=C(C(=O)OC)SC2(S1)C(C(=O)OC)=C(C(=O)OC)Sc1c2ssc1=O	x	20	3	1	25*	x
CN1C[C@H](CNC(=O)OCc2ccccc2)C[C@@H]2c3cccc4c3c(cn4C)C[C@H]21	4	3	7	0	-2	27*
CC(C)CCn1c(N)c(C(=O)NCc2cccs2)c2nc3ccccc3nc21	-174	2	0	3	18*	1
Cc1cc(/C=C2/C(=O)NC(=O)N(c3ccccc3)C2=O)c(C)n1-c1ccc(F)cc1	0	-2	29	25*	1	8
O=C1NC(=O)C(=Cc2ccc(-c3ccc(Cl)cc3)o2)C(=O)N1	1	10	1	15	0	5
CC(C)CNC(=O)c1c(N)n(Cc2ccc3c(c2)OCO3)c2nc3ccccc3nc12	-225	12	13	9	22*	6
SMILES	UCH37 inh	PAFAH1B3 inh	PAFAH2 FP inh	PAFAH1B2 FP inh	NR3A LBD binder	pPAFAH FP inh
CCN(CC)c1ccc(C=C2C(=O)NC(=S)NC2=O)cc1	7	-1	18	11	-7	15
O=C1NC(=O)C(=Cc2ccc(-c3ccc(F)cc3O)o2)C(=O)N1	5	-3	13	32*	-12	1
COc1ccc(OC)c(C=NOC(=O)Nc2ccc(Cl)cc2)c1	-29	x	x	x	x	x
O=C(O)C1C(C(=O)O)C2(Cl)C(Cl)=C(Cl)C1(Cl)C2(Cl)Cl (stereo not given)	-1	4	28	6	0	-2
O=C(Nc1ccc(F)cc1)c1c(O)c2c(n(Cc3ccccc3)c1=O)CCCC2	3	-1	-4	-1	11*	-6
CNC(=S)NN=C1C2CN3CCN(C2)CC1(c1ccccc1)C3	3	x	x	x	x	x
CCOC(=O)c1cc(CC)sc1N=CC1C(=O)NC(=S)NC1=O	5	x	x	x	x	x
COC(=O)C1C(O)C(C)C(O)C(C)C=CC=C(C)C(=O)Nc2c(C)c(OC(C)=O)c3c(c2O)C(=O)C(C)=C2OCOC(=C23)C(C)=CC(C)(O)C(O)C(C)C1O (stereo not given)	16	x	x	x	x	x
Oc1c(Br)cc(Br)cc1Br	0	2	1	4	3	3
Oc1c(Br)c(Br)c(Br)c(Br)c1Br	x	14	27	41*	32*	32*
COC(=O)C1=C(c2ccc(Cl)c(C(F)(F)F)c2)C[C@@H]2CC[C@H]1N2C(=O)NCCO	33*	-4	0	-1	-2	3
C[C@H]1CCC[C@@H](O)CCCC=Cc2cc(O)cc(O)c2C(=O)O1	0	x	x	x	x	x
Nc1c(C(=O)NCC2CCCO2)c2nc3ccccc3nc2n1Cc1ccco1 (stereo not given)	i	-4	-4	5	-6	25*
COc1ccc(Oc2cc(NC(=O)c3nn(C)cc3[N+](=O)[O-])cc([N+](=O)[O-])c2)cc1	4	-1	-18	-6	15*	17
O=C1N(c2cccc(Cl)c2)C(c2ccccc2)N2CCCN12 (stereo not given)	6	10	-8	5	-3	2
Cc1cc(/C=C2\C(=O)NC(=O)N(Cc3ccccc3)C2=O)c(C)n1-c1ccc(Cl)c(C(=O)O)c1	9	8	43*	8	-3	28*
NC(=NN=Cc1ccc(O)cc1O)N[N+](=O)[O-]	18	x	x	x	x	x
COC(=O)C1=C(c2ccc(C(C)=O)cc2)C[C@@H]2CC[C@H]1N2C(=O)NCc1ccc(F)cc1	4	4	-4	34*	1	4
Cc1[nH]c2ccccc2c1C=NO	1	x	x	x	x	x

Screening results deposited in PubChem BioAssay by several laboratories.
